Measurements published in ChEMBL document CHEMBL1152725, “New potent imidazoisoquinolinone derivatives as anti-Trypanosoma cruzi agents: biological evaluation and structure-activity relationships” (Bioorg Med Chem, 2009).
In brackets after ≈: the same amount, converted by molar mass. Activity calls are given as the source filed them. No cut-off for these calls is given here.

Columns and labels:
Trypanosoma cruzi = assay: Antitrypanosomal activity against Trypanosoma cruzi Tulahuen 2 epimastigotes after 5 days; format: functional, organism-based; conditions: Tulahuen 2, 120 h
Summary of the method: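 T. cruzi Tulahuen 2 epimastigotes were grown axenically at 28 °C in BHI-tryptose with 5% FCS. Stationary-phase (5-day) cells were inoculated at 1 × 10⁶ cells/mL, with DMSO ≤0.4% final. Cultures ran 5 days with or without compound, first as a 25 µM screen and then at increasing concentrations. IC50 is the concentration halving this ratio.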

DNA = assay: Binding affinity to calf thymus DNA at a DNA-drug molar ratio of 5:1 after 24 hrs by UV spectroscopy; format: nucleic-acid assay; conditions: Bos taurus
Summary of the method: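 Calf thymus DNA was prepared in 10 mM Tris–HCl pH 7.4. Compound (2 × 10⁻⁵ M, from an ethanol stock diluted with water) was mixed 1:1 by volume with the DNA solution at a 5:1 DNA-drug ratio. The mixture was rotated slowly for 24 h. UV absorbance area at maximal absorbance was compared (a24/a0), where 1 means no affinity and 0 means fully bound.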

HeLa = assay: Cytotoxicity against human HeLa cells after 24 hrs by MTT assay; format: cell-based
Summary of the method: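 HeLa cells were kept in DMEM with 10% FBS, penicillin and streptomycin at 37 °C and 5% CO2. Cells were seeded, and after 48 h compound was added at 4, 20 or 100 µM for 24 h. After PBS washes, cells got MTT at 0.5 mg/mL final for 4 h at 37 °C. Formazan was dissolved in isopropanol/HCl and read at 570 nm after blank subtraction. Survival is % of control, with ≥3 repeats of four samples each.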

Leishmania donovani = assay: Antiparasitic activity against Leishmania donovani; format: functional, organism-based
L6 = assay: Cytotoxicity against rat L6 cells; format: cell-based
[1] = test system: Trypanosoma brucei rhodesiense; assay: Antiparasitic activity against Trypanosoma brucei rhodesiense; format: functional, organism-based
Plasmodium falciparum = assay: Antiparasitic activity against Plasmodium falciparum K1; format: functional, organism-based
Leishmania infantum = assay: Antiparasitic activity against Leishmania infantum; format: functional, organism-based
[2] = Selectivity index, ratio of IC50 for human HeLa cells to IC50 for Trypanosoma cruzi Tulahuen 2 epimastigotes; format: toxicity, cell-based; conditions: HeLa cells versus Trypanosoma cruzi Tulahuen 2 epimastigotes, read-out: Ratio IC50
Summary of the method: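 Selectivity index is the HeLa IC50 divided by the IC50 against T. cruzi Tulahuen 2 epimastigotes (5-day growth assay).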

Onchocerca gutturosa [3] = assay: Antiparasitic activity against Onchocerca gutturosa assessed as reduction in motility after 120 hrs; format: functional; parameters: scale not given: the % may be the effect or the level left
Onchocerca gutturosa [4] = assay: Antiparasitic activity against Onchocerca gutturosa assessed as inhibition of MTT formazan formation; format: functional; parameters: scale not given: the % may be the effect or the level left

IC50 (Trypanosoma cruzi)	Activity (DNA)	IC50 [1]	IC50 (Plasmodium falciparum)	IC50 (Leishmania infantum)	SMILES	IC50 (HeLa)	Activity (Leishmania donovani)	IC50 (L6)	selectivity ratio [2]	Activity (Onchocerca gutturosa [3])	Activity (Onchocerca gutturosa [4])
25 µM	0.8				O=c1c2ccccc2c(C(=S)Nc2cccc3ccccc23)c2n1CCN2						
30 µM	0.8				O=c1c2ccccc2c(C(=S)Nc2ccccn2)c2n1CCN2	> 100 µM					
6.4 µM	0.8	> 22.7 µg/mL	> 19.5 µg/mL	> 19.5 µg/mL	O=c1c2ccccc2c(C(=S)Nc2ccccc2)c2[nH]c3ccccc3n12	98 µM	inactive	> 22.8 µg/mL	15		
0.5 µM	0.8	> 22.7 µg/mL	> 22.7 µg/mL	> 22.7 µg/mL	O=c1c2ccccc2c(C(=S)Nc2ccc(Cl)cc2)c2n1CCN2	> 90 µM	inactive	> 22.8 µg/mL	> 180		
					CC/C(=C(\c1ccccc1)c1ccc(OCCN(C)C)cc1)c1ccccc1 [TAMOXIFEN]			4.9 µg/mL (≈ 13.2 µM)			
43 µM	0.8				CC(=O)N1CCn2c1c(C(=S)Nc1ccccc1)c1ccccc1c2=O						
> 25 µM	0.85				O=c1c2ccccc2cc2[nH]c3ccccc3n12	> 100 µM					
1 µM	0.8				Cc1ccc(NC(=S)c2c3n(c(=O)c4ccccc24)CCN3)cc1	> 100 µM			> 100		
					CN1CCN(C(=S)Nc2ccc(Nc3ccc([N+](=O)[O-])cc3)cc2)CC1 [AMOCARZINE]					85.71%	48.57%
30 µM	0.8	> 19.5 µg/mL	> 19.5 µg/mL	> 19.5 µg/mL	O=C(Nc1ccccc1)c1c2n(c(=O)c3ccccc13)CCN2	> 100 µM	inactive	> 19.6 µg/mL			
					CC1CS(=O)(=O)CCN1/N=C/c1ccc([N+](=O)[O-])o1 (stereo not given) [NIFURTIMOX]	12 µM			1.5		
12.3 µM	0.8				COc1ccc(NC(=S)c2c3n(c(=O)c4ccccc24)CCN3)cc1	22 µM			1.7		
35 µM	0.8				O=c1c2ccccc2c(C(=S)NCc2ccc(Cl)cc2)c2n1CCN2	> 90 µM					
		0.13 µg/mL (≈ 0.1 µM)			Cc1ccc(C(=O)Nc2ccc(S(=O)(=O)O)c3cc(S(=O)(=O)O)cc(S(=O)(=O)O)c23)cc1NC(=O)c1cccc(NC(=O)Nc2cccc(C(=O)Nc3cc(C(=O)Nc4ccc(S(=O)(=O)O)c5cc(S(=O)(=O)O)cc(S(=O)(=O)O)c45)ccc3C)c2)c1 [SURAMIN]						
> 25 µM	0.8	1.2 µg/mL (≈ 6.44 µM)	> 10 µg/mL	> 20.7 µg/mL	O=c1c2ccccc2cc2n1CCN2	> 100 µM	inactive	> 100 µg/mL		14.29%	0%
3 µM	0.8				O=c1c2ccccc2c(C(=S)Nc2ccccc2)c2n1CCN2	> 100 µM			> 33		
20 µM	0.8				Cc1cccc(NC(=S)c2c3n(c(=O)c4ccccc24)CCN3)c1	> 52.5 µM					
